Assay results published in PMC4593394 (ACS chemical biology, 2015).

Assays:
GroEL = GroEL (Escherichia coli, UniProt P0A6F5); assay: biochemical; parameters: species or system E. coli
[1] = test system: actin (phalloidin), vimentin, and annexin II; assay: Immunofluorescence of structural proteins; assay type: cell-based; details: HEK293 cells, 4 h, concentrations used in the cellular studies
wt p97 = wt p97 (Homo sapiens, UniProt P55072); assay: p97 ATPase assay; assay type: biochemical
Procedure, shortened: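 Test compound in DMSO (0.0004–100 μM) preincubated 10 min at 21 °C, then 100 μM ATP added at 21 °C. IC50 fitted from % inhibition versus log concentration. Screen: 100 μM pure compounds, EDTA positive control.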

p97–C209A = p97–C209A (Homo sapiens, UniProt P55072, C209A); assay: ATPase assay, p97 C209A variant; assay type: biochemical
Procedure, shortened: (§1)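 His-tagged p97 variants were expressed from pET14b in E. coli BL21(DE3) and purified on Talon resin; C522A and C209A were also run on Superose 6. Enzyme (100 nM) was in 50 mM Tris pH 7.4, 150 mM KCl, 10 mM MgCl2, 1 mM DTT. Compound (0.0004–100 μM, 12 points, DMSO) was preincubated 10 min at 21 °C. 100 μM ATP was added at 21 °C. IC50 came from % inhibition versus log concentration.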

20S proteasome = 20S proteasome (Homo sapiens, UniProt P20618+P28074); assay: 20S proteasome chymotrypsin-like activity; assay type: biochemical; details: 1.2 nM 20S proteasome, Suc-LLVY-AMC
Procedure, shortened: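 Kit-supplied 20S proteasome (1.2 nM final) was preincubated with test compound (eight-point, 3-fold serial dilutions) in kit reaction buffer at 37 °C for 10 min. Then 50 μM Suc-LLVY-AMC was added, followed by 1 h at 37 °C. AMC fluorescence was read at ex 380/em 440 nm. IC50 was taken from a semi-log plot of relative fluorescence versus concentration.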

[2] = test system: Ub^G76VGFP in HEK293 cells; assay: Ub^G76VGFP reporter level, Western blot; assay type: cell-based; details: anti-GFP Western blot
[3] = molecular target: N-ethylmaleimide sensitive factor (NSF) (Cricetulus griseus, UniProt P18708); assay: NSF ATPase assay; assay type: biochemical, Chinese hamster (Cricetulus griseus)
Procedure, shortened: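 Chinese hamster NSF was expressed in E. coli Rosetta 2(DE3), purified by Talon then Superdex 200, and used at 200 nM in 50 mM Tris pH 7.4, 150 mM KCl, 10 mM MgCl2, 1 mM DTT. Compound (0.0004–100 μM in DMSO) was preincubated 10 min at 21 °C, then 100 μM ATP was added. IC50 was fitted from % inhibition on a semi-log plot.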

wild-type p97 (wt-p97) = wild-type p97 (wt-p97) (Homo sapiens, UniProt P55072); assay: Analysis of covalent reactivity: p97 ATPase activity after dialysis; assay type: biochemical; details: 1 μM compound, 1 μM p97, 2 mM ATP
Procedure, shortened: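 His-tagged wild-type p97 (pET14b, E. coli BL21(DE3), Talon-purified; 1 μM) was incubated with 1 μM compound in Tris/KCl/MgCl2/DTT buffer pH 7.4 at 4 °C 12 h, 21 °C 6 h or 37 °C 2 h; 1% DMSO served as control. The mixture was dialysed against buffer exchanged three times at 2-h intervals.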

XBP1s in HEK293 cells = assay: Unfolded protein response: XBP1 splicing, Western blot; assay type: cell-based; details: anti-XBP1 Western blot
Procedure, shortened: (§2)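 HEK293 cells were treated with compound in DMEM/10% FBS for 24 h and lysed in SDS sample buffer with sonication. Lysates were run on 4–20% gradient SDS-PAGE and transferred to nitrocellulose, blocked 1 h in 5% milk, then probed with 1:1000 anti-ubiquitin, anti-XBP1s (spliced […] band) or anti-LC3 I/II (LC3-II lowest band). Secondaries were used at 1:3000 with chemiluminescent detection; lamin A or GAPDH served as loading controls.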

p97–C522A = p97–C522A (Homo sapiens, UniProt P55072, C522A); assay: ATPase assay, p97 C522A variant; assay type: biochemical
Procedure, shortened: as §1

ClpX = ClpX (Escherichia coli, UniProt P0A6H1); assay: ClpX ATPase assay; assay type: biochemical, bacterial
[4] = test system: total ubiquitylated proteins in HEK293 cells; assay: Total ubiquitylation, Western blot; assay type: cell-based; details: anti-ubiquitin antibody
Procedure, shortened: as §2

p97–Cys0 = p97–Cys0 (Homo sapiens, UniProt P55072, C105V/C174V/C184V/C209A/C415V/C522A/C535V/C572V/C691V/C695V/C69V/C77V); assay: ATPase assay, cysteine-less p97 variant; assay type: biochemical
Procedure, shortened: as §1

in vitro [5] = details: human
in vitro [6] = details: human; remark: listed apart in the source
in vitro [7] = details: human; remark: listed apart in the source
in vitro [8] = details: human; remark: listed apart in the source
in vitro [9] = details: human; remark: listed apart in the source
in vitro [10] = details: human; remark: listed apart in the source

Chain of wt p97 (P55072 whole entry): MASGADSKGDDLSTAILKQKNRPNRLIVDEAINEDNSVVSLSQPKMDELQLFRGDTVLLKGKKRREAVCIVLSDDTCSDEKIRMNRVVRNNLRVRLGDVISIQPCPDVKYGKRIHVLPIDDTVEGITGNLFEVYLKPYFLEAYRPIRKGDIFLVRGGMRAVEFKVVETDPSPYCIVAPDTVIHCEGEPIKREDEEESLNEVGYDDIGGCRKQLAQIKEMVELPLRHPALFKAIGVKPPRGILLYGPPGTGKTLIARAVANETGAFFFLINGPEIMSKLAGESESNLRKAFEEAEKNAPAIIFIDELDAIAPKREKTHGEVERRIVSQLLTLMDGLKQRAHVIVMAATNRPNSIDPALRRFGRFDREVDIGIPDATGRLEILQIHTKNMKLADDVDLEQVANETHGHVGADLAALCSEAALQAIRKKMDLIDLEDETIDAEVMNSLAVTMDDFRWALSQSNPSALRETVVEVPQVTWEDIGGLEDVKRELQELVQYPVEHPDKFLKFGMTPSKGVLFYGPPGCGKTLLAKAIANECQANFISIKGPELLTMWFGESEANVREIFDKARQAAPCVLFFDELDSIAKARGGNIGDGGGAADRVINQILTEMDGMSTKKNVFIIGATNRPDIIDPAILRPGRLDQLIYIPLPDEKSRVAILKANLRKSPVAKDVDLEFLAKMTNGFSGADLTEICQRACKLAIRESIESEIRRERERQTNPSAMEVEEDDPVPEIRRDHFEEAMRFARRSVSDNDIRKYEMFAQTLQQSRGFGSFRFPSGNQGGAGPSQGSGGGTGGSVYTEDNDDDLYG
Chain of N-ethylmaleimide sensitive factor (NSF) (P18708 whole entry): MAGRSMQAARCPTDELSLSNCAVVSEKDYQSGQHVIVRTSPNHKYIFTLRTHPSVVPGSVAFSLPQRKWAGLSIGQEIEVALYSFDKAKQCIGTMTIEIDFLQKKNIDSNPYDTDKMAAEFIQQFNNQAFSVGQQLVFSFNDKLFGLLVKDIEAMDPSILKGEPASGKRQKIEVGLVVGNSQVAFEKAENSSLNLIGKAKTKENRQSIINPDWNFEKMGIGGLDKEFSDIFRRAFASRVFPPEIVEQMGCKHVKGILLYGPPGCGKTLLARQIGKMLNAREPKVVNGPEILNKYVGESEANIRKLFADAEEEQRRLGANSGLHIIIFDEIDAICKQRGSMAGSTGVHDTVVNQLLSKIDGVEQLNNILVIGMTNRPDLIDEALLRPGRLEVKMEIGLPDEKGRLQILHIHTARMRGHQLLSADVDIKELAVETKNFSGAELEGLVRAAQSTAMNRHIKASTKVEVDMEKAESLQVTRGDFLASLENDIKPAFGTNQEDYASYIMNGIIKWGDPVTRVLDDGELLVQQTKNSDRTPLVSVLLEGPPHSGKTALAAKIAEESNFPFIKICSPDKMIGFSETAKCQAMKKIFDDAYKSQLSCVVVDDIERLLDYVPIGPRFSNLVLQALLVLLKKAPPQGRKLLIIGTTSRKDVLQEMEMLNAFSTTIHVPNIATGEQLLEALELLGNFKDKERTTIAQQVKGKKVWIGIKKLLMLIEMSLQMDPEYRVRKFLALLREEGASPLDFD
Chain of p97–C522A (P55072 whole entry C522A): as the sequence (P55072 whole entry) above, with C522A counted along it
Chain of GroEL (P0A6F5 2-548): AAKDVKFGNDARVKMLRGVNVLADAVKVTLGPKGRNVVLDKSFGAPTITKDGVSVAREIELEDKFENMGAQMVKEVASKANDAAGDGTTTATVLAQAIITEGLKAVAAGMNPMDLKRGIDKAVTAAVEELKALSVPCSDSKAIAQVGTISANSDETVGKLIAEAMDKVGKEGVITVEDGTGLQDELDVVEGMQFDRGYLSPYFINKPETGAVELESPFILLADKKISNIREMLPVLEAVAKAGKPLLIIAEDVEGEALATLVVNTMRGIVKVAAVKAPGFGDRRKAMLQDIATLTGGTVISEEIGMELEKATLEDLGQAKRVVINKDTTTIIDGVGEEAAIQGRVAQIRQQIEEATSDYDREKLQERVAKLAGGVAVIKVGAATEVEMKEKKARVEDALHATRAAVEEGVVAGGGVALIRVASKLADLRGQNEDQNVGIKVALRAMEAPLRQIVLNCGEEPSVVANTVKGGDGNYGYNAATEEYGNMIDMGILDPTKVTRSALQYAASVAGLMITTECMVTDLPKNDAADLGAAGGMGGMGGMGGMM
Chain of p97–C209A (P55072 whole entry C209A): as the sequence (P55072 whole entry) above, with C209A counted along it
Chain of ClpX (P0A6H1 whole entry): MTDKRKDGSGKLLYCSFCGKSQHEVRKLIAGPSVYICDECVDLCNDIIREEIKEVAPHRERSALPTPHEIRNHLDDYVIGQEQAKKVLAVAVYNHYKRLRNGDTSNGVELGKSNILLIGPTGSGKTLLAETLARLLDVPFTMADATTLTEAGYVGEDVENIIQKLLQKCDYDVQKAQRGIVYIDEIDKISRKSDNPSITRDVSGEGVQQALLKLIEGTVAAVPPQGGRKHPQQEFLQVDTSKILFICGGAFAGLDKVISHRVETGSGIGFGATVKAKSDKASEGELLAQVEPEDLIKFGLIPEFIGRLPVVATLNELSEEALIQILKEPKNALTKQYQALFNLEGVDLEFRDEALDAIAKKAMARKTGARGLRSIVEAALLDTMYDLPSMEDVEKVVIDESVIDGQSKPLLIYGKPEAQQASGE
Chain of p97–Cys0 (P55072 whole entry C69V/C77V/C105V/C174V/C184V/C209A/C415V/C522A/C535V/C572V/C691V/C695V): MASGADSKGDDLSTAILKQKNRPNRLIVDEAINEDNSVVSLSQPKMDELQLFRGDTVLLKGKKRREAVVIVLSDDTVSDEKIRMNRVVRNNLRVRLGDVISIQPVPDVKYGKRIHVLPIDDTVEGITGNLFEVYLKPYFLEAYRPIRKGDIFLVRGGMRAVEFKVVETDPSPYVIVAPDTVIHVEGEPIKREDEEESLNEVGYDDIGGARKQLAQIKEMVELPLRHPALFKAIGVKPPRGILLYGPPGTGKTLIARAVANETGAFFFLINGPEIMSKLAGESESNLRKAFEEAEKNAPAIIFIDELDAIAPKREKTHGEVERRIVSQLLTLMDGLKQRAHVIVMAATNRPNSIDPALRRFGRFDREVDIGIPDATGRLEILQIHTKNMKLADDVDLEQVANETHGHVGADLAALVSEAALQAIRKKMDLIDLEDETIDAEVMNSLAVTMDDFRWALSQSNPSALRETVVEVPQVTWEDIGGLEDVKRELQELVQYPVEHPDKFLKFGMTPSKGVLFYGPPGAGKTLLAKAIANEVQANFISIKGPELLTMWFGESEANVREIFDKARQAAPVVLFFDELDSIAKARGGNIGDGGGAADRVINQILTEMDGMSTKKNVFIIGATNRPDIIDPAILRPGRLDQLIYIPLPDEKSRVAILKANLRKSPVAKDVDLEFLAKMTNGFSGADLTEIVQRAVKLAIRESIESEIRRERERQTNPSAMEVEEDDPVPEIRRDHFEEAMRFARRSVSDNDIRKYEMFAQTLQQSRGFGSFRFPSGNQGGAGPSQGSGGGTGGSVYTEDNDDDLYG
Chain of wild-type p97 (wt-p97) (P55072 whole entry): as the sequence (P55072 whole entry) above

Compound | IC50 (GroEL) | IC50 (wt p97) | IC50 (p97–C209A) | IC50 [3] | IC50 (p97–C522A) | IC50 (ClpX) | IC50 (p97–Cys0) | other results
CC1=C(CO)C(=O)O[C@@H]([C@@H](C)[C@H]2CC[C@H]3[C@@H]4C[C@H]5O[C@]56[C@@H](O)C=CC(=O)[C@]6(C)[C@H]4CC[C@]23C)C1 [Compound 1, withaferin A] | > 200 µM | 44 ± 0.21 µM | 24.9 ± 1.91 µM | > 200 µM | > 200 µM | > 200 µM | > 200 µM | effects on structural proteins [1]: did not see effects; inhibition of p97 in initial screen (wt p97; 100 μM for pure compounds, 384-well plate): moderate inhibition; effect of ATP concentration on the IC50 value (wt p97; varied ATP concentration): distinct shift in the IC50 value; inhibition of the 20S proteasome (20S proteasome): inhibit; level of Ub^G76VGFP reporter [2]: dose-dependent, higher levels of reporter; inhibition of p97 ATPase remaining after extensive dialysis (wild-type p97 (wt-p97)): slight inhibition remained; increase in XBP1s (XBP1s in HEK293 cells): did show an increase; total ubiquitylation [4]: increased
CC1=C(CO)C(=O)O[C@@H]([C@@H](C)[C@H]2CC[C@H]3[C@@H]4C[C@H]5O[C@]56[C@@H](O)[C@@H](O)CC(=O)[C@]6(C)[C@H]4CC[C@]23C)C1 [Compound 14, viscosalactone B] | > 200 µM | > 200 µM | > 200 µM | > 200 µM | > 200 µM | > 200 µM | > 200 µM | IC50 at 48 h (in vitro [5]): > 100 µM; IC50 at 48 h (in vitro [6]): > 100 µM; IC50 at 48 h (in vitro [7]): > 100 µM; IC50 at 48 h (in vitro [8]): > 100 µM; IC50 at 48 h (in vitro [9]): > 100 µM; IC50 at 48 h (in vitro [10]): > 100 µM
